M1 agonist = M1 muscarinic receptor agonists, primary screen, CHO-M1 cells, Fluo-4 calcium, agonist mode; Muscarinic acetylcholine receptor M1; 3% of 64,000 active; B-score at 10 µM; Fluo-4 calcium fluorescence; active compounds read high;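 active = fluorescence rise, raw or as B-score row- and column-corrected plate score, outside the 99.7% band of its plate's samples, either direction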
SF-1 act = activators of human SF-1, primary screen, cell-based, CHO-K1, Gal4-SF-1 LBD, luciferase luminescence. CHO-K1 Gal4-SF-1 LBD luciferase reporter; % increase over DMSO SF-1-specific signal. activation, % at 10 µM. 1.9% of 65,000 active;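 active = activation above the mean activation of all tested compounds plus 3 SD, cut at about 50% in these data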
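Compound – one dose, 10 µM compound, 1% DMSO · Test system – transient Gal4-SF-1 LBD reporter, CHO-K1 · Input – 4,000 cells in each well · Read-out basis – percent activation relative to DMSO median and mock-transfected background · Replicates – single measurement per compound · Technique – steady-glow luciferase luminescence, read after 15 min reagent incubation · Timing – 20 h compound treatment, 37 °C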
RORa activator = activators of orphan receptor RORA, primary screen, cell-based, luminescence; Nuclear receptor ROR-alpha (Homo sapiens), P35398; CHO-K1 Gal4-RORA LBD luciferase reporter; percent increase over mock-subtracted basal signal; activation, % at 10 µM; 1.5% of 65,000 active;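 active = activation above the mean of all tested compounds plus 3 SD, cut at about 49% in these data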
M1 antagonist = antagonists of rat M1 muscarinic receptor. AID 628, 2007. Muscarinic acetylcholine receptor M1 (Rattus norvegicus), P08482. CHO-M1 cells, Fluo-4 calcium, ACh EC80 antagonist mode; active compounds read low. 3.4% of 64,000 active. B-score at 10 µM;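 active = calcium fluorescence response, raw or row-and-column corrected B-score, differing from the plate sample mean either way at a set confidence level, mostly lower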
Target sequence (P08482 whole entry, looked up): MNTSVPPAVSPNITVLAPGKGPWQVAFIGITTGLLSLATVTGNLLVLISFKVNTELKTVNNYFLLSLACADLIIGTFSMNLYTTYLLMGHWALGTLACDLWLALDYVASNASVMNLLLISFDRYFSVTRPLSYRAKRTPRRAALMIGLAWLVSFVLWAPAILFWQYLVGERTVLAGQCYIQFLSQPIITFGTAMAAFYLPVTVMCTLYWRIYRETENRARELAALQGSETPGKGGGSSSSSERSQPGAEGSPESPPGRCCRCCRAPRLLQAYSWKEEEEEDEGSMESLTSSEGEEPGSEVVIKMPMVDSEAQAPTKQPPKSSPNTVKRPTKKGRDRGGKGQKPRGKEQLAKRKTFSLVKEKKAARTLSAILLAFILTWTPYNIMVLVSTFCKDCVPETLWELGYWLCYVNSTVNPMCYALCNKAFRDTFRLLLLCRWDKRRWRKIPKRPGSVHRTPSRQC
MT1-MMP txn act = MT1-MMP promoter reporter activation – cell-based, luciferase luminescence, primary screen. HT1080 MT1-MMP promoter luciferase reporter, overnight; active compounds read high. AID 750, 2007. activation factor at 10 µM. 0.16% of 86,000 active;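 active = activation factor of at least 2 for MT1-MMP transcription at 10 µM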
Hits are given with their value; i = inactive; nt = no result shown. Shown are actives, neighbours in structure and some others; about 6.3% of the full set was active somewhere.

SMILES | M1 agonist | SF-1 act | RORa activator | M1 antagonist | MT1-MMP txn act
COC(=O)CSc1nc2cc3c(cc2cc1C#N)OCO3 | i | i | i | i | i
Nc1ccc2nc(-c3cc(Cl)c(N)c(Cl)c3)[nH]c2c1 | nt | nt | nt | nt | i
Cn1c(SCC(=O)OCC(=O)c2ccccc2)nnc1-c1cccs1 | i | i | i | i | i
Cc1c(O)c(O)cc2c1oc1c3ccccc3oc(=O)c21 | nt | nt | nt | nt | i
Cc1ccc2oc(Nc3nc(C)cc(C)n3)nc2c1 | i | i | 52 | i | i
Cn1nnc2cc(C(=O)N3CCC(c4ccccc4)C3)ccc21 (configuration not stated) | i | i | i | i | i
Cc1cc2c(cc1C)-c1nnnn1C(C)(C)C2 | i | i | i | i | i
O=C1CCCC(O)=C1C=Nc1ccc(O)cc1 | i | 56 | i | i | i
CC(=O)Nc1ccccc1OCC(=O)c1ccc2c(c1)OCO2 | i | i | 65 | i | i
CSc1ncccc1C(=O)OCc1ccccc1F | i | i | 88.6 | i | i
CCN1CC=C2C(C1)C(c1ccc(Cl)s1)C(C#N)=C(N)C2(C#N)C#N (configuration not stated) | 261 | i | i | i | i
CC1CCCN(c2ccc(C(=O)NCc3cccs3)cn2)C1 (configuration not stated) | i | 70 | 56 | i | i
Cc1cc(NCC(C)C)n2ncnc2n1 | nt | nt | nt | nt | i
O=C(CN1C(=O)c2ccccc2C1=O)NCC1COc2ccccc2O1 (configuration not stated) | i | i | i | 1.2 | i
CCOC(=O)c1c(C)c(C(=O)Nc2ccc(N(C)C)cc2)c(C)n1CC | i | 72.1 | 54.3 | i | i
Oc1ccccc1CNc1cnc2ccccc2c1 | nt | nt | nt | nt | 2.1
CCOc1ncccc1C(=O)OCC(=O)c1cc(C)n(Cc2ccco2)c1C | i | 57 | 91 | i | i
Cc1ccc(S(=O)(=O)NCc2ccc(C(=O)N3CCN(c4ccccn4)CC3)cc2)cc1 | i | i | i | 2.4 | i
Fc1ccc(-c2cnc[nH]2)cc1 | i | i | i | 1.9 | nt
CCOc1ccc(N2C(=O)C(c3ccccc3)=C(c3nc4ccccc4s3)C2NC(C)=O)cc1 (configuration not stated) | nt | nt | nt | nt | i
Cc1cc(C(=O)NCc2cc(C)n(C)n2)sc1-c1ccccc1 | 3 | i | i | i | i
Cc1c(Cl)cccc1NC(=S)NN1CCOCC1 | nt | nt | nt | nt | i
CCc1nnc(NC(=O)CSc2nc3c(cc2C#N)CCCC3)s1 | i | 78 | i | i | i
c1ccc2c(c1)sc1nnnn12 | i | i | i | i | i
C=CCOC(=O)c1sc(NC(=O)c2ccco2)nc1C | i | 93 | 53 | i | i
SMILES | M1 agonist | SF-1 act | RORa activator | M1 antagonist | MT1-MMP txn act
O=C(Nc1ccc(NC(=O)C2CC2)nc1)c1ccccn1 | i | i | i | i | i
CCN(CC)CCNc1ncnc2c1[nH]c1ccc(OC)cc12 | i | i | i | i | i
CCC(=O)Nc1ccc(NC(=O)c2ccccn2)cn1 | i | i | 65 | i | i
COc1ccc(C2=NO[C@@H]3C(=O)N(c4ccc(C)cc4C)C(=O)[C@H]23)cc1OC | i | i | i | i | i
Cc1ccc(S(=O)(=O)c2cccc(S(=O)(=O)N3CCOCC3)c2)cc1S(=O)(=O)N1CCOCC1 | nt | nt | nt | nt | i
COC(=O)c1ccc(NC(=O)c2cccc(OC)c2)cc1 | i | i | 48.7 | i | i
O=C(c1ccccc1)c1ccc(OCC(O)CN2CCN(S(=O)(=O)N3CCCCC3)CC2)cc1 (configuration not stated) | nt | nt | nt | nt | i
NC(=O)c1ccsc1NC(=O)c1cccs1 | i | 55 | 68 | i | i
CCOC(=O)Cn1nc(-c2ccc(Cl)cc2)cc1N | i | i | i | i | i
CCc1cc(C(=O)Nc2ccc(C)cc2Br)cs1 | nt | nt | nt | nt | 2
COc1cc(C(=O)Nc2ccc3c(c2)OCCO3)ccc1OC(F)F | i | 63.8 | 75.5 | i | i
CCOC(=O)N1CCN(c2ccc(Cl)c(Cl)c2)CC1 | i | i | i | i | i
CCn1nc(C(=O)OCC(=O)c2c[nH]c3ccccc23)c2ccccc2c1=O | 6.1 | i | i | i | i
O=C(Nc1nc2c(s1)CCCC2)c1ccc2ncsc2c1 | i | i | 50 | i | i
Cc1ccc2c(c1)c1ncnc(N3CCOCC3)c1n2C | i | i | i | i | i
COc1ccc2[nH]c3c(NCc4ccco4)ncnc3c2c1 | nt | nt | nt | nt | 2.1
CCCOc1ccc(-c2nnc(N)s2)cc1 | i | 59 | i | i | i
CCOC(=O)c1nn(-c2ccc3c(c2)CCN3C(C)=O)cc1O | i | 64.8 | 58.3 | i | i
c1ccc(-c2cc3n(c2)CCc2ccccc2-3)cc1 | nt | nt | nt | nt | 2.6
O=C(CCn1nnc(-c2cccs2)n1)NCc1ccccc1Cl | i | i | i | i | i
Clc1ccc(Cc2nn3c(Cn4nnc5ccccc54)nnc3s2)cc1 | i | i | i | i | i
CCCCOc1ccc(C(=O)CCN2CCCCC2)cc1 | i | i | i | i | i
O=C(NCc1ccco1)c1ccccc1Nc1ccc(F)cc1 | i | i | i | i | i
CCOC(=O)N1CCN(C(=O)c2ccc3c(=O)n(Cc4ccc(OC)cc4)c(=S)[nH]c3c2)CC1 | i | i | i | i | i
CCS(=O)(=O)N1CCCC(C(=O)NCCCN2CCCC2=O)C1 (configuration not stated) | i | i | i | i | i
SMILES | M1 agonist | SF-1 act | RORa activator | M1 antagonist | MT1-MMP txn act
O=C(Nc1nc(-c2nc3ccccc3s2)cs1)c1ccco1 | i | i | i | i | i
Cc1csc2ncc(C(=O)Nc3ccccc3F)c(=O)n12 | i | 49.7 | i | i | i
O=C(CSc1nnnn1-c1ccc2c(c1)OCCO2)N1CCc2ccccc21 | i | i | i | i | i
CS(=O)(=O)NCc1nnc(SCC(=O)NC2CCCCC2)n1-c1ccc(F)cc1 | i | i | i | i | i
Cn1c(SCC(=O)NCc2ccco2)nnc1-c1cccs1 | i | i | i | 2.25 | i
O=C(COC(=O)C1CC1)c1c[nH]c2ccccc12 | i | i | 106 | i | i
COC(=O)c1ccc(C(NC(=O)OCc2ccccc2)/C(C)=C/[C@@H](C)C(=O)NCCO)cc1 (some centres not stated) | nt | nt | nt | nt | i
Cc1cc(Cl)ccc1OCc1n[nH]c(=S)n1C1CCCCC1 | nt | nt | nt | nt | i
Cc1c(C(=O)NCC2CCCO2)oc2ccc(S(=O)(=O)N3CCCC3)cc12 (configuration not stated) | i | i | i | i | i
Cc1cc(N)c(-n2cc3c(=O)n(C)c(=O)n(C)c3c2)cc1C | i | i | 54 | i | i

Screens from PubChem.
